Measured values: ChEMBL document CHEMBL4014343 (J Med Chem, 2017)
≈ marks a conversion by molar mass, not a printed value. One block for each compound: values may come before it. Calls of active or inactive are those of the source. The calls are words filed in the database; no cut-off is given here.

How the values were obtained:
MCF7 = test: Antiproliferative activity against human MCF7 cells after 3 days by SRB assay; assay type: functional, cell-based; details: Homo sapiens, MCF7, 72 h
[1] = Solubility of the compound in water by spectrophotometric method; assay type: physicochemical
How it was run: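 Ethanol standard solutions define absorbance maxima; aqueous solubility then quantified spectrophotometrically at that maximum by calibration.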

[2] = target: T1, Glycogen synthase kinase-3 beta (Homo sapiens, UniProt P49841); test: Inhibition of human N-terminal GST/His6-tagged GSK3beta (M1 to T420 residues) expressed in baculovirus infected sf9 cells at 1 uM using RBER-IRStide as substrate by filter binding assay
How it was run: (§1)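 Single-point profiling at 1 μM in a 22-kinase panel, performed externally by ProQinase; activity read as residual percent of control.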

[3] = target: Cyclin-dependent kinase 1/cyclin B1 (Homo sapiens) (UniProt P06493+P14635); test: Inhibition of recombinant human N-terminal GST/His6-tagged CDK1 (M1 to M297 residues)/Cyclin B1 (M1 to V433 residues) expressed in sf9 cells at 1 uM using RB-CTF as substrate by filter binding assay; how it was run: as §1
[4] = target: CDK2/Cyclin A2 (Homo sapiens) (UniProt P24941+P20248); test: Inhibition of recombinant human N-terminal GST-tagged CDK2 (M1 to L298 residues)/Cyclin A2 (M1 to L432 residues) expressed in baculovirus infected sf9 cells at 1 uM using Histone H1 as substrate by filter binding assay; how it was run: as §1
[5] = target: Cyclin-dependent kinase 2/cyclin E1 (Homo sapiens) (UniProt P24864+P24941); test: Inhibition of recombinant human N-terminal GST-tagged CDK2 (M1 to L298 residues)/Cyclin E1 (M1 to A395 residues) expressed in sf9 cells at 1 uM using RB-CTF as substrate by filter binding assay; how it was run: as §1
[6] = target: Cyclin-dependent kinase 4/cyclin D1 (Homo sapiens) (UniProt P11802+P24385); test: Inhibition of recombinant human N-terminal GST-tagged CDK4 (S4 to E303 residues)/Cyclin D1 (Q4 to I295 residues) expressed in sf9 cells at 1 uM using RB-CTF as substrate by filter binding assay; how it was run: as §1
[7] = target: Cyclin-dependent kinase 5/CDK5 activator 1 (Homo sapiens) (UniProt Q00535+Q15078); test: Inhibition of recombinant human N-terminal GST-tagged CDK5 (M1 to P292 residues)/p35NCK (M1 to R307 residues) expressed in baculovirus infected sf9 cells at 1 uM using RB-CTF as substrate by filter binding assay; how it was run: as §1
[8] = target: T2, Aurora kinase A (Homo sapiens) (UniProt O14965); test: Inhibition of human N-terminal GST/His6-tagged Aurora A (M1 to S403 residues) expressed in baculovirus infected sf9 cells at 1 uM using tetra(LRRLSLG) as substrate by filter binding assay; how it was run: as §1
T2 sequence (whole entry): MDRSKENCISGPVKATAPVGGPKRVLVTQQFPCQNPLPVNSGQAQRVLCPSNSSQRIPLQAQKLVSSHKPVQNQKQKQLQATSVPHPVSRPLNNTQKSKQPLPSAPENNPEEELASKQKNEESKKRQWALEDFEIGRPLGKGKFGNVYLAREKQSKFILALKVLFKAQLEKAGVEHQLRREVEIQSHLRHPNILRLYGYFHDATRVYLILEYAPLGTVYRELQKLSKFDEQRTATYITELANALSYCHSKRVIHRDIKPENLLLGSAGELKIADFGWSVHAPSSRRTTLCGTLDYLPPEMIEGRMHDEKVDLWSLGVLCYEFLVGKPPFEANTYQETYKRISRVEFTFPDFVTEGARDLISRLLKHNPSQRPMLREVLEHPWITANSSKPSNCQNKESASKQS

[9] = target: Aurora kinase B (Homo sapiens) (UniProt Q96GD4); test: Inhibition of human N-terminal GST/His6-tagged Aurora B (A2 to A344 residues) expressed in sf9 cells at 1 uM using tetra(LRRLSLG) as substrate by filter binding assay; how it was run: as §1
[10] = target: T3, Aurora kinase C (Homo sapiens) (UniProt Q9UQB9); test: Inhibition of human N-terminal GST-tagged Aurora B (M1 to S27 residues) expressed in sf9 cells at 1 uM using CDC25C-derived peptide as substrate by filter binding assay; how it was run: as §1
T3 sequence (whole entry): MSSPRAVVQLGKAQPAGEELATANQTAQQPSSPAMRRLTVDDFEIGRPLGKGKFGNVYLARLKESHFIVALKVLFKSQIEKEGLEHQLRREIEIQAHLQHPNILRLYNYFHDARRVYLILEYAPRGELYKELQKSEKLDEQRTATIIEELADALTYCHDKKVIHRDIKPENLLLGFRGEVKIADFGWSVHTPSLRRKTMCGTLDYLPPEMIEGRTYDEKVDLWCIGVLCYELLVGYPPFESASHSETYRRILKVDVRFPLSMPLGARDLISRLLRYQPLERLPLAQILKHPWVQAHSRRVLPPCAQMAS

[11] = target: Serine/threonine-protein kinase Chk2 (Homo sapiens) (UniProt O96017); test: Inhibition of CHK2 (unknown origin) at 1 uM; how it was run: as §1
[12] = target: Fibroblast growth factor receptor 1 (Homo sapiens) (UniProt P11362); test: Inhibition of human N-terminal GST/His6-tagged FGFR1 (G400 to R820 residues) expressed in baculovirus infected sf9 cells at 1 uM using Poly(Glu,Tyr)4:1 as substrate by filter binding assay; how it was run: as §1
[13] = Antiproliferative activity against human LXFL 529L cells after 3 days by SRB assay; assay type: functional, cell-based; details: Homo sapiens, LXFL 529L, 72 h
[14] = target: Cyclin-dependent kinase 2/cyclin E1 (Homo sapiens, UniProt P24941); test: Inhibition of full length human C-terminal His6-tagged CDK2/N-terminal GST-tagged CyclinE expressed in baculovirus infected sf21 cells after 10 mins in presence of [gamma32P]ATP by beta counting method
[15] = target: Cyclin-dependent kinase 1/cyclin B1 (Homo sapiens, UniProt P06493); test: Inhibition of full length human C-terminal His6-tagged CDK1/N-terminal GST-tagged CyclinB expressed in baculovirus infected sf21 cells after 10 mins in presence of [gamma32P]ATP by beta counting method; assay type: cell-based
CDK2/Cyclin A2 = CDK2/Cyclin A2 (Homo sapiens, UniProt P24941); test: Inhibition of full length human C-terminal His6-tagged CDK2/N-terminal GST-tagged CyclinA expressed in baculovirus infected sf21 cells after 10 mins in presence of [gamma32P]ATP by beta counting method
CDK6/cyclin D3 = CDK6/cyclin D3 (Homo sapiens, UniProt Q00534); test: Inhibition of full length human N-terminal His6-tagged CDK6/N-terminal GST-tagged CyclinD3 expressed in sf21 cells after 10 mins in presence of [gamma32P]ATP by beta counting method
[16] = target: T1, Glycogen synthase kinase-3 beta; test: Inhibition of recombinant GSK3beta (unknown origin) after 10 mins in presence of [gamma32P]ATP by beta counting method
How it was run: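 Recombinant kinase with 0.4 μCi [γ-32P]ATP per vial, 10 min at 30 °C; spotted on P81 paper, washed in 0.75% phosphoric acid, counted by β-scintillation. IC50 by linear regression versus solvent control; duplicates, ≥3 independent experiments.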

IC50 (MCF7): 17.9 µM | solubility [1]: 23.9 µg/mL (≈ 61.5 µM)
Compound: CN1CCN(C(=O)c2ccc3c(c2)C(=O)/C(=C2/C(=O)Nc4ccccc42)N3)CC1

solubility [1]: < 0.1 µg/mL
Compound: O=C1Nc2ccccc2/C1=C1/Nc2ccc([N+](=O)[O-])cc2C1=O

IC50 (MCF7): 0.89 µM | solubility [1]: > 25000 µg/mL
Compound: COc1ccc2c(c1)/C(=C1/Nc3ccccc3/C1=N\OCCN1CCN(C)CC1)C(=O)N2.Cl

inhibition [2]: Active | inhibition [3]: Active | inhibition [4]: Active | inhibition [5]: Active | inhibition [6]: Active | inhibition [7]: Active | inhibition [8]: Active | inhibition [9]: Active | inhibition [10]: Active | inhibition [11]: Active | inhibition [12]: Active
Compound: Cc1ccc2c(c1)NC(=O)/C2=C1\Nc2ccccc2\C1=N/O

solubility [1]: 5 µg/mL (≈ 10 µM)
Compound: O=C1Nc2ccc(O)cc2/C1=C1/Nc2ccccc2/C1=N\OCCO[C@@H]1O[C@H](CO)[C@@H](O)[C@H](O)[C@H]1O
IC50 [13]: 1.2 µM

solubility [1]: 2 µg/mL (≈ 5.27 µM)
Compound: O=C1Nc2ccccc2/C1=C1/Nc2ccccc2/C1=N\OCCCC(O)CO (configuration not stated)
IC50 [13]: 0.56 µM

solubility [1]: 3 µg/mL (≈ 8.21 µM) | IC50 [14]: 0.23 µM
Compound: O=C1Nc2ccccc2/C1=C1/Nc2ccccc2/C1=N\OCCC(O)CO (configuration not stated)
IC50 [13]: 0.65 µM

Compound: CCO/N=C1/C(=C2/C(=O)Nc3ccccc32)Nc2ccccc21
IC50 [13]: 7.6 µM

solubility [1]: 278 µg/mL (≈ 908 µM)
Compound: O=C1Nc2ccccc2/C1=C1/Nc2ccc(C(=O)O)cc2C1=O

IC50 (MCF7): 0.7 µM | solubility [1]: 50 µg/mL (≈ 97.4 µM) | IC50 [15]: 5.58 µM | IC50 (CDK2/Cyclin A2): 0.84 µM | IC50 [14]: 0.09 µM | IC50 (CDK6/cyclin D3): 0.41 µM | IC50 [16]: 0.1 µM
Compound: COc1ccc2c(c1)/C(=C1\Nc3ccccc3\C1=N/OCCO[C@@H]1O[C@H](CO)[C@@H](O)[C@H](O)[C@H]1O)C(=O)N2
IC50 [13]: 1.1 µM

IC50 [15]: 0.91 µM | IC50 (CDK2/Cyclin A2): 0.21 µM | IC50 [14]: 0.054 µM | IC50 (CDK6/cyclin D3): 0.16 µM | IC50 [16]: 0.09 µM
Compound: COc1ccc2c(c1)/C(=C1/Nc3ccccc3/C1=N\O)C(=O)N2

IC50 (MCF7): 3.6 µM | solubility [1]: 2.7 µg/mL (≈ 9.21 µM)
Compound: O=C1Nc2ccccc2/C1=C1/Nc2ccc(O)cc2/C1=N\O

IC50 (MCF7): 0.1 µM | solubility [1]: 2 µg/mL (≈ 5.69 µM) | IC50 [15]: 1.65 µM | IC50 (CDK2/Cyclin A2): 0.54 µM | IC50 [14]: 0.21 µM | IC50 (CDK6/cyclin D3): 0.075 µM | IC50 [16]: 0.11 µM | inhibition [2]: Active | inhibition [3]: Active | inhibition [4]: Active | inhibition [5]: Active | inhibition [6]: Active | inhibition [7]: Active | inhibition [8]: Active | inhibition [9]: Active | inhibition [10]: Active | inhibition [11]: Active | inhibition [12]: Active
Compound: O=C1Nc2ccccc2/C1=C1/Nc2ccccc2/C1=N\OCC(O)CO (configuration not stated)
IC50 [13]: 0.9 µM

IC50 (MCF7): 5.43 µM | solubility [1]: 16.1 µg/mL (≈ 42.8 µM)
Compound: CN(C)CCNC(=O)c1ccc2c(c1)C(=O)/C(=C1/C(=O)Nc3ccccc31)N2

IC50 (MCF7): 6 µM
Compound: COc1ccc2c(c1)C(=O)/C(=C1/C(=O)Nc3ccc(OC)cc31)N2
